# AP ELISA ortho: alternative complement pathway inhibitors, primary screen, biochemical, ELISA, human serum, orthogonally pooled compounds; inhibition, % at 5 µM; LPS-coated ELISA, C3 deposition; tested in compound mixtures; AID 1235, 2008; 0.08% of 62,000 active;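 active = inhibition above 30% in each of the two pooled mixtures holding the compound, so the lower value exceeds 30%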;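 note: 0% = serum in Mg-EGTA without compound and 100% = EDTA serum blank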
#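 Test system – human serum alternative complement pathway, C3 deposition on LPS-coated wells · Buffer or medium – diluted human serum in Mg2+-EGTA GVB++ · Compound dosing – 5 µM each compound, pools of ten, 50 µM per pool · Schedule – 1 h serum-compound exposure at 37 °C · Measured by – Anti-C3 ELISA, OD 450 nm · Read-out basis – percent inhibition of C3 deposition onto LPS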
# M1 antag: antagonists of rat M1 muscarinic receptor; Muscarinic acetylcholine receptor M1 (Rattus norvegicus), P08482; CHO-M1 cells, Fluo-4 calcium, ACh EC80 antagonist mode; stronger effect = lower value; B-score at 10 µM; 3.4% of 64,000 active; AID 628, 2007;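 active = calcium fluorescence response, raw or row-and-column corrected B-score, differing from the plate sample mean either way at a set confidence level, mostly lower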
# D1 mod: D1 CRE-luciferase signal change, two-sided – cell-based, HEK293 D1, dopamine EC30, D1 allosteric modulator project, primary screen; dopamine EC30 potentiation; actives deviate in either direction; B-score at 10 µM; 5.9% of 58,000 active;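 active = luminescence count or its row- and column-corrected plate score outside the 99.7% band of the plate's sample wells, on either side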
# Target sequence (P21728 whole entry, looked up): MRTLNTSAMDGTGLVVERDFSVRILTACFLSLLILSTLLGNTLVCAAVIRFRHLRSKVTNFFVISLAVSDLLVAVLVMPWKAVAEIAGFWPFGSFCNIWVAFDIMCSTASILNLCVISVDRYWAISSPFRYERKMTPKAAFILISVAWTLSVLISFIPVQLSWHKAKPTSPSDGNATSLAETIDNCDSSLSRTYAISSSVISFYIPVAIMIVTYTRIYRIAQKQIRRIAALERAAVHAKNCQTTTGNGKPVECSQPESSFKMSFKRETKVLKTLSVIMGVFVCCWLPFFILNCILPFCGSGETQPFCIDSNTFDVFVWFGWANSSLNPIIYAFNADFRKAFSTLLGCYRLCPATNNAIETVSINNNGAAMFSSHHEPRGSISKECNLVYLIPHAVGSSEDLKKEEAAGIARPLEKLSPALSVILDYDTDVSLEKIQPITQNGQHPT
# M1 agonist: M1 muscarinic receptor agonists, primary screen, CHO-M1 cells, Fluo-4 calcium, agonist mode; Muscarinic acetylcholine receptor M1; Fluo-4 calcium fluorescence; stronger effect = higher value; B-score at 10 µM; 3% of 64,000 active; AID 626, 2007;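 active = fluorescence rise, raw or as B-score row- and column-corrected plate score, outside the 99.7% band of its plate's samples, either direction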
# Htt clearance: clearance of mutant huntingtin inclusions, primary screen, imaging, HeLa Exon1htt(103Q)mCFP, confocal imaging; inhibition, % at 1.5 µM; aggregate imaging; zero = plate's median compound well; 0.42% of 47,000 active; AID 853, 2007;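 active = inhibition of aggregate fluorescence above about 70%, also judged a hit by eye on the cell image, limit read from the data, passing the limit was not always enough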;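 note: cells exposed to compound for three days before fixation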
# M1 antag conf: rat M1 muscarinic receptor antagonists, confirmation, CHO cells, Fluo-4 calcium, duplicate. shares compounds with M1 antag. ACh EC80 antagonism; stronger effect = lower value. calcium response (max-min fluorescence) at 10 µM. 43% of 1,700 active;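 active = calcium response below the same-plate mean of wells given acetylcholine alone at its 80%-effect dose, minus 3 SD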;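 note: raw fluorescence intensity difference in arbitrary instrument units and not normalized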
# mGluR4 antag: human mGluR4 response to M1 antagonist hits, M1 allosteric modulator project, cell-based, antagonist mode, secondary assay 1. shares compounds with M1 antag. CHO-mGluR4 calcium flux, Fluo-4 fluorescence, glutamate EC80; stronger effect = lower value. fluorescence response (max-min) at 10 µM. 0.9% of 1,700 active;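 active = fluorescence response below the plate's average for near-maximal glutamate wells, less 3 SD of those wells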;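 note: raw unnormalized fluorescence span taken in the window right after glutamate addition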
# An asterisk follows results filed as active; . = not tested or not shown. Compounds with a hit are over-represented: about 9% of the library has one in this group of screens.
SMILES,AP ELISA ortho,M1 antag,D1 mod,M1 agonist,Htt clearance,M1 antag conf,mGluR4 antag
O=C1CC(c2cccs2)Cc2nc(NCC3CCCO3)ncc21 (centres undefined),10,0.53,3,0.71,.,.,.
CCOC(=O)c1oc2ccc(S(=O)(=O)N3CCC(C)CC3)cc2c1C,10,-0.57,1.4,-0.13,19,.,.
CCOC(=O)c1[nH]c2ccc(OC)cc2c1NC(=O)CCN1CCC(C)CC1,2,-1.5*,-0.53,0.26,.,426*,221
CCCCOC(=O)c1cc(-c2ccc(/C=N/n3cnnc3)o2)ccc1Cl,.,.,.,.,-10,.,.
Cc1cc(OCCCCCNCCO)cc(C)c1Cl,11,-3.8*,.,-1.7,.,534,234
O=C(Nc1ccc(Cl)cc1)N1CCSCC1,-5,-2.3*,-0.061,-0.029,.,554,213
COc1ccc(Nc2nc(Nc3ccc(OC)cc3)nc(SC3=NCCS3)n2)cc1,.,.,.,.,36,.,.
CN(C)S(=O)(=O)c1cccc(CSc2cccc[n+]2[O-])c1,-12,-2.2*,-0.63,0.77,.,666,184
Oc1ccccc1Oc1ncc(Br)c(N2CCOCC2)n1,14,-17*,3,-0.35,56,16*,258
O=C(c1cccs1)N1CCN(CCc2ccccc2)CC1,2,-0.12,-2.1,-0.1,44,.,.
Cc1cc(C)nc(N2CCN(c3nc(C)cc(C)n3)CC2)n1,15,-7.7*,-0.84,-0.26,.,719,217
COCCn1c(SCC(=O)Nc2ccc(S(=O)(=O)N3CCOCC3)cc2)nc2ccccc21,4,-7.6*,-0.19,-0.34,.,348*,270
Cc1cc(C)cc(N2C(=O)C3C4C=CC(C4)C3C2=O)c1 (centres undefined),12,0.18,.,-0.013,24,.,.
CN1CCN(S(=O)(=O)c2ccc(NC(=O)c3cccc(S(=O)(=O)N4CCCC4)c3)cc2)CC1,18,-16*,0.8,-0.36,-54,43*,210
Cc1cc(C(=O)OCC(=O)Nc2cc(C)on2)c2ccccc2n1,-1,-6.1*,0.75,-0.61,.,656,228
CCCOC(=O)c1ccc(OCC(O)CN2CCN(C(=O)c3ccccc3)CC2)cc1 (centres undefined),5,-2*,0.3,-0.36,14,502,240
COc1ccc(-c2oc3ncnc(NCCN4CCOCC4)c3c2-c2ccc(OC)cc2)cc1,6,0.019,0.047,0.75,12,.,.
CCOC(=O)C1=C(c2ccccc2)N=C2SCC(=O)N2C1c1ccc2c(c1)OCO2 (centres undefined),6,1.1,0.27,-0.05,.,.,.
CC1(C)CC(=O)CC(C)(C)N1OC(=O)c1ccccn1,16,0.3,0.6,-0.58,-2,.,.
CCCn1nc(NC(=O)c2cccs2)c2cc3ccccc3nc21,.,.,.,.,21,.,.
O=C(c1ccccc1)N1CCN(c2ncnc3sc4c(c23)CCC4)CC1,.,.,.,.,-5,.,.
CCn1cc(C(=O)NCCCN2CC(C)CC(C)C2)c2cc(OC)c(OC)cc2c1=O (centres undefined),19,-1.8*,.,-0.65,-29,595,196
CCOC(=O)c1[nH]c2ccc(OC)cc2c1NC(C)=O,.,-0.39,-0.25,0.75,-22,.,.
CCS(=O)(=O)c1ccc(S(=O)(=O)CC)s1,11,0.53,0.11,0.9,.,.,.
C=CCOc1c(Cl)cc(/C=N/O)cc1OC,5,0.14,2.1,0.6,-12,.,.
CC1(C)CC(=O)C(C=Nc2ccc(O)cc2)=C(O)C1,12,-2.2*,.,-0.053,-6,644,249
CC1(c2ccc3noc(-c4ccccc4)c3c2)OCCO1,15,0.27,3,-0.02,.,.,.
